Reference: article PMC11100303 (RSC Advances, 2024)

Tests used:
[1] = tested on: Human endocervical epithelial cell line (A2EN); experiment: MTT assay for cervical cell proliferation / viability; type: cell-based; conditions: 24 h treatment, even at high concentrations of 50 mM
[2] = Thermogravimetric analysis; type: physicochemical; conditions: TGA, 30 to 350 °C at 10 °C min^−1, nitrogen
Outline: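 Samples of 2–5 mg weighed into platinum pans and heated from 30 to 350 °C at 10 °C min−1 under nitrogen purge at 25 mL min−1. T5% taken as the temperature at 5% loss of total sample mass.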

[3] = pH of compound dissolved in water; type: physicochemical; conditions: mean ± S.D., n = 3
[4] = tested on: Human endocervical epithelial cell line (A2EN); experiment: Crystal violet staining for cervical cell morphology; type: cell-based; conditions: 24 h treatment, even at 100 mM

| T5% (onset temperature at 5% mass loss) [2] [°C] | pH [3] | Morphological changes of cervical epithelial cells [4] | Compound | Effect on cervical epithelial cell viability [1] |
| --- | --- | --- | --- | --- |
| 94.3 | 9.02 ± 1.7 | no morphological changes were observed | C[N+](C)(C)CCO.O=C([O-])[C@H](O)Cc1ccccc1 [Chol : D-PLA (1 : 1)] | did not significantly reduce cervical epithelial cell viability |
|  | 2.9 ± 1.2 |  | O=C(O)C(O)Cc1ccccc1 [D-PLA, 2-hydroxy-3-phenylpropanoic acid] |  |
| 156.07 | 3.2 ± 1.6 |  | O=C(O)C(O)Cc1ccccc1 [L-PLA, 2-hydroxy-3-phenylpropanoic acid] |  |
| 189.9 |  |  | C[N+](C)(C)C[C@H](O)CC(=O)[O-] [carnitine, L-Carnitine] |  |
